The series can be described thus: Toxicity liver stage against HepG2, at 10uM. It is filed as cell-based. On the set-up: test concentration 10 uM, cell line HepG2-A16-CD81EGFP. Particulars: human, HepG2-A16-CD81EGFP cells; read-out: INHIBITION
An outline of the steps:
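Uninfected HepG2-A16-CD81EGFP cells, 3 × 10^3 per well, 1536-well, plated on prespotted compound at 10 μM final, parasite-free screening media added to match infected plates; puromycin 10 μM positive, DMSO 0.5% negative; run in parallel with 48 h PbLuc assay at 37 °C, 5% CO2; viability by CellTiter-Glo luminescence, normalized to controls.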

As to `CCS(=O)(=O)N1CCOC2(CCCN(c3ncc(F)cn3)C2)C1` (stereo not drawn), the cytotoxicity at 10 µM is 5.86%.

For `Cc1nc2cc(-c3nccn3C)nn2c(N2CCC(O)CC2)c1C`, the cytotoxicity at 10 µM is -3.31%.

As for `Cc1n[nH]c(C)c1-c1cnc(CC2CCCN(S(C)(=O)=O)C2)cn1` (stereo not drawn), the cytotoxicity at 10 µM was -7.3%.

Turning to `Cc1nccn1-c1ccc(C(C)Nc2cnn(C)c(=O)c2Cl)cc1` (stereo not drawn), the cytotoxicity at 10 µM amounted to 18.7%.

For `N#Cc1ccc(CNCC2(c3ccccc3)CCOCC2)cc1`, the cytotoxicity at 10 µM was determined as 8.78%.

As for `CSc1ccc(CNc2ccccc2CN2CCC(O)CC2)cc1`, the cytotoxicity at 10 µM was -4.75%.

In the case of `Cc1cc(N[C@H](CO)COCc2ccccc2)n2nc(C)cc2n1`, the cytotoxicity at 10 µM is 0.324%.

In the case of `CC(NCc1cccc(S(=O)(=O)N(C)C)c1)c1cccnc1` (stereo not drawn), the cytotoxicity at 10 µM was 1.56%.

For `Cc1ccc(C)c2c(O)cc(CN3CCC(c4nncn4C)CC3)nc12`, the cytotoxicity at 10 µM was -2.24%.

For the molecule `COCCn1cncc1-c1nc2c([nH]1)CC(C)(C)CNC2=O`, the cytotoxicity at 10 µM worked out at 8.42%.

`O=S(=O)(c1cccs1)N1Cc2nc(COCC3CC3)oc2C1`: the cytotoxicity at 10 µM was -109%.

As for `Cc1sc(CN)nc1-c1ccc(Cl)cc1`, the cytotoxicity at 10 µM is -3.07%.

In the case of `C[C@@H]1C[C@H](C(F)(F)F)n2nc(C3CCN(S(C)(=O)=O)CC3)cc2N1`, the cytotoxicity at 10 µM was -16.9%.

With `COc1c(Br)c(C(=O)NC2CC2)nn1C`, the cytotoxicity at 10 µM came to 3.18%.

In the case of `COCCC(Cc1cccc(Br)c1)C(=O)N(C)C` (stereo not drawn), the cytotoxicity at 10 µM was found to be 13%.

`Cc1cccc(N(CC(=O)c2ccccc2)C2=NCCCCC2)c1`: the cytotoxicity at 10 µM stood at 14.5%.

Consider `CCOCC1CCN(C(=O)Nc2ccc(-c3csnn3)cc2)C1` (stereo not drawn), for which the cytotoxicity at 10 µM was 13.7%.

Take `Cc1cc2cccc(C(=O)N3CCOC(CCN(C)C)C3)c2o1` (stereo not drawn): the cytotoxicity at 10 µM came to 5.91%.

As to `Cc1cnn(CC(C)NCc2cc(=O)n3cc(C)ccc3n2)c1` (stereo not drawn), the cytotoxicity at 10 µM was found to be 3.89%.

As to `CC(C)(C)Oc1ccncc1NCc1cscn1`, the cytotoxicity at 10 µM was 15.7%.

For `Cc1nc(C#N)c(N2CCC(c3nc(-c4ccc(F)cc4)no3)CC2)o1`, the cytotoxicity at 10 µM amounted to 3.86%.

Consider `c1cc(C2CCN(c3cnccn3)CC2)ncn1`, for which the cytotoxicity at 10 µM is 2.64%.

As for `CCOC1CCCN(C(=O)c2sccc2-n2cnnn2)C1` (stereo not drawn), the cytotoxicity at 10 µM came to 4.39%.

Regarding `COc1ccccc1C(=O)NC(c1ccccn1)C1CCC(CN)CC1` (stereo not drawn), the cytotoxicity at 10 µM is -12.8%.

On to `C[C@@H]1CN(CC(C)(C)N2CCOCC2)C[C@@]1(O)C1CC1`, for which the cytotoxicity at 10 µM was found to be 2.93%.

In the case of `C[C@@H]1CN(Cc2cccc(F)c2)C[C@]12CCN(Cc1cccnc1)C2=O`, the cytotoxicity at 10 µM is -2.6%.

In the case of `CC(=O)N1CCc2c(nc(N(C)C)nc2NCCc2cccs2)C1`, the cytotoxicity at 10 µM was -54%.

Turning to `Cc1cn(CCn2ccnc2-c2sccc2C)nn1`, the cytotoxicity at 10 µM was 15.9%.

For the molecule `Cc1cc2c(cc1NC(N)=O)OCO2`, the cytotoxicity at 10 µM was determined as 3.13%.

For the molecule `COCC(=O)N1CCC2(CC1)COCCN2Cc1ccc(F)cc1`, the cytotoxicity at 10 µM was -73.4%.

In the case of `CCn1ccnc1CN1CCCN(C(=O)c2cccn2C)CC1`, the cytotoxicity at 10 µM was -8.93%.

As for `Cc1cnccc1-n1nc(C(C)C)nc1CCc1cnccn1`, the cytotoxicity at 10 µM worked out at 1.92%.

Regarding `CSc1ccccc1NC(=O)CCC(=O)N(C)C1CCN(C)CC1`, the cytotoxicity at 10 µM is -2.91%.

Consider `CN1C[C@@H](N)C[C@H]1C(=O)N1CCC(Cc2ccc(F)cc2)CC1`, for which the cytotoxicity at 10 µM is -21.2%.

`CC(=O)N1CCCN(C(=O)NCCOc2ccc3c(c2)CCC3)CC1`: the cytotoxicity at 10 µM was -1.84%.

On to `CC(C)c1nnc(CN2CCc3ccc(S(N)(=O)=O)cc32)o1`, for which the cytotoxicity at 10 µM came to 3.2%.

On to `Cc1nccc(C(=O)N2CCOC(c3nc(C(C)C)n[nH]3)C2)n1` (stereo not drawn), for which the cytotoxicity at 10 µM was -15.7%.

In the case of `COCCN1CC(c2cc(O)nc(NC(C)C)n2)CC1=O` (stereo not drawn), the cytotoxicity at 10 µM is -39.7%.

As for `CC(C#N)CNC(=O)Nc1ccc(-c2cc[nH]n2)cc1` (stereo not drawn), the cytotoxicity at 10 µM was -3.27%.

For the molecule `Cc1cc(C)n(Cc2cc(C(=O)N3CCCCC3c3nccs3)n[nH]2)n1` (stereo not drawn), the cytotoxicity at 10 µM stood at 13.8%.

As for `OCCN1CCC(CNCCOCC(F)(F)F)CC1`, the cytotoxicity at 10 µM is -0.903%.

Regarding `CS(=O)(=O)NCc1cccc(COC2CCCCC2)c1`, the cytotoxicity at 10 µM stood at 3.12%.

With `CC(C)(C)c1nc(C(C)(C)NC(=O)C2CC(=O)N(CC3CC3)C2)no1` (stereo not drawn), the cytotoxicity at 10 µM is -5.4%.

As for `COCCN(Cc1cccc(C#N)c1)Cc1nnsc1Cl`, the cytotoxicity at 10 µM was found to be 7.96%.

On to `Cn1cc(C(=O)N2CCCC(c3ccncc3)C2)cn1` (stereo not drawn), for which the cytotoxicity at 10 µM was -13%.

In the case of `COCc1ccc(C(=O)N2CCC(c3nccn3CC3CC3)CC2)o1`, the cytotoxicity at 10 µM is -2.81%.

Turning to `O=C(c1ccon1)N1CCc2ncnc(NCc3ccccn3)c2CC1`, the cytotoxicity at 10 µM was 0.436%.

Turning to `CNc1nc(CNC(=O)Nc2cccc(OC)c2)cs1`, the cytotoxicity at 10 µM was -3.28%.

Turning to `O=C(c1cc2ccccc2c(=O)[nH]1)N1CCN(CCO)CC1`, the cytotoxicity at 10 µM stood at 4.96%.

Take `O=C1CC2(CCN(S(=O)(=O)c3cccs3)C2)CN1c1cccc(F)c1` (stereo not drawn): the cytotoxicity at 10 µM is -1.51%.

In the case of `O=C1COC2(CCN(Cc3cccs3)CC2)CN1c1cccnc1`, the cytotoxicity at 10 µM was -125%.

With `COCCN1CCCC(CN(C)c2nc3c(s2)c(C)nn3C)C1` (stereo not drawn), the cytotoxicity at 10 µM came to 5.37%.

As to `Cn1ncc2c(=O)[nH]c(CN3CCCC3Cc3ccc(F)cc3)nc21` (stereo not drawn), the cytotoxicity at 10 µM was found to be 0.301%.

Take `CC(=O)c1cccc(S(=O)(=O)NCc2cccnc2N(C)C)c1`: the cytotoxicity at 10 µM was determined as 4.24%.

Turning to `Cc1noc(C)c1CN1Cc2cn(C)nc2C(COCC2CC2)C1` (stereo not drawn), the cytotoxicity at 10 µM was -73%.

For `CCOc1cc(/C=C/c2ncc(C(=O)O)s2)cc(Cl)c1OC`, the cytotoxicity at 10 µM stood at 8.13%.

As for `O=C(Cc1ccccn1)N1C[C@H]2CC[C@@H](C1)N(Cc1ccccc1)C2=O`, the cytotoxicity at 10 µM is -13%.

As to `CCCNc1c(NC(=O)NCCCOC)c(=O)oc2ccccc12`, the cytotoxicity at 10 µM was -4.52%.

`CC(=O)N1Cc2ccccc2OC2(CCN(C(=O)C3CC3)CC2)C1`: the cytotoxicity at 10 µM was determined as 9.91%.

Take `CN1CCN(CC2CC2)C(=O)c2cnc(N3CCCC3)nc21`: the cytotoxicity at 10 µM worked out at 5.08%.

For the molecule `N#Cc1cccc(NC(=O)C2CCCN2c2nccs2)c1` (stereo not drawn), the cytotoxicity at 10 µM is -5.28%.

For `COc1c(C)cnc(CN2CCn3c(nnc3C(C)C)C2)c1C`, the cytotoxicity at 10 µM was 5.56%.

As for `Cc1cn2c(n1)C(CNCc1cnn3ccccc13)CCC2` (stereo not drawn), the cytotoxicity at 10 µM was determined as 1.78%.

For `CC(O)C(=O)N1CCC(c2[nH]ncc2-c2ccccc2)CC1` (stereo not drawn), the cytotoxicity at 10 µM is -2%.

Take `CNc1cc(N2CCCC2CNCc2ccc(C)o2)ncn1` (stereo not drawn): the cytotoxicity at 10 µM is -2.69%.

For `Cn1c(C(=O)N(CC(N)=O)C2CCCC2)cc(Cl)c1Cl`, the cytotoxicity at 10 µM came out at 9.31%.

`COc1cc2[nH]c(=O)c(CN3CCCC(CO)C3)cc2c(OC)c1OC` (stereo not drawn): the cytotoxicity at 10 µM is -11.7%.

Turning to `CCN(C)c1ncnc2c1CCN(Cc1ccsc1)CC2`, the cytotoxicity at 10 µM is 1.69%.

Consider `Cc1cccc(C(C)(C)NC(=O)CS(=O)(=O)CC(C)C)c1`, for which the cytotoxicity at 10 µM came to 0.927%.

With `Cc1cccc(C)c1OCCNC(=O)C(C)n1cncn1` (stereo not drawn), the cytotoxicity at 10 µM was -1.46%.

With `CCO[C@@H]1CC[C@H]2[C@H]1OCCN2C(=O)c1ccc(OC)c(F)c1`, the cytotoxicity at 10 µM came to 15.7%.

On to `Cc1nc(-c2ccoc2)n(CC(=O)NCC(C)C)c1C`, for which the cytotoxicity at 10 µM is -1.49%.

In the case of `COc1ccc(CN2CCc3nc(C4CCCCN4C)ncc3C2)cc1` (stereo not drawn), the cytotoxicity at 10 µM is -1.08%.

The values are drawn from ChEMBL document CHEMBL4513216, “Probing the Open Global Health Chemical Diversity Library for Multistage-Active Starting Points for Next-Generation Antimalarials” (ACS Infect Dis, 2020).
